Source: ChEMBL document CHEMBL1142504, “Influence of 6- or 8-substitution on the antiviral activity of 3-arylalkylthiomethylimidazo[1,2-a]pyridine against human cytomegalovirus (CMV) and varicella-zoster virus (VZV): part II” (Bioorg Med Chem, 2008)
Converted amounts (≈) assume the structure as drawn.

Key:
[1] = test system: Human alphaherpesvirus 3; test: Antiviral activity against thymidine kinase deficient Varicella-Zoster virus 07/1 in HEL cells assessed as inhibition of viral cytopathicity; assay type: functional, organism-based; details: Human alphaherpesvirus 3, HEL
In short: (§1)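 VZV input was 20 PFU per HEL cell culture. Cultures were incubated with test compound for 5 days at 37 °C under 5% CO2, then fixed and stained. Viral plaque formation was counted against the untreated control to give the EC50.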

[2] = test system: Human betaherpesvirus 5; test: Antiviral activity against human cytomegalovirus AD169 in HEL cells assessed as inhibition of viral cytopathicity; assay type: functional, organism-based; details: Human betaherpesvirus 5, AD169, HEL
In short: (§2)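 Confluent HEL cell cultures were inoculated with 100 PFU of HCMV. After 2 h adsorption, residual virus was removed and cells were incubated with varying concentrations of test compound. Viral cytopathicity was scored when it reached completion in the untreated virus-infected controls, and the EC50 was taken from this read-out.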

[3] = test system: Human betaherpesvirus 5; test: Antiviral activity against human cytomegalovirus Davis in HEL cells assessed as inhibition of viral cytopathicity; assay type: functional, organism-based; details: Human betaherpesvirus 5, Davis; in short: as §2
[4] = Cytotoxicity against HEL cells assessed as morphological alteration after 3 days; assay type: cell-based; details: human
In short: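 HEL cell cultures were examined by microscope. Cytotoxicity was recorded as the minimum cytotoxic concentration (MCC), meaning the lowest compound concentration that caused a detectable alteration of cell morphology.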

[5] = Cytotoxicity against HEL cells assessed as reduction of growth after 3 days; assay type: cell-based; details: human
In short: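 HEL cell suspensions were added to wells holding varying concentrations of test compound. Plates were incubated 3 days at 37 °C in a humidified CO2 incubator, and viable cells were counted with a Coulter Counter. CC50 is the concentration that reduced viable cell number by 50%.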

[6] = test system: Human alphaherpesvirus 3; test: Antiviral activity against thymidine kinase expressing Varicella-Zoster virus Oka in HEL cells assessed as inhibition of viral cytopathicity; assay type: functional, organism-based; details: Human alphaherpesvirus 3, Oka; in short: as §1

| Structure (SMILES) | EC50 [1] | EC50 [2] | EC50 [3] | EC50 [6] | MCC at 72 h [4] | CC50 at 72 h [5] |
| --- | --- | --- | --- | --- | --- | --- |
| Cc1cc(N2CCCC2)cn2c(CSCCc3ccccc3)cnc12 | > 4 mg/L | 4 mg/L (≈ 11.4 µM) | 2 mg/L (≈ 5.69 µM) | > 4 mg/L | 20 µg/mL | 12 mg/L (≈ 34.1 µM) |
| Cc1cc(-c2ccsc2)c2ncc(CSCc3ccccc3)n2c1 | 6.5 mg/L (≈ 18.5 µM) | 4 mg/L (≈ 11.4 µM) | 2.1 mg/L (≈ 5.99 µM) | 7.3 mg/L (≈ 20.8 µM) | 100 µg/mL | 100 mg/L (≈ 285 µM) |
| Cc1cc(N2CCCC2=O)cn2c(CSCCc3ccccc3)cnc12 | > 20 mg/L | > 20 mg/L | > 20 mg/L | > 100 mg/L | > 100 µg/mL | 89 mg/L (≈ 244 µM) |
| Cc1cc(N2CCN(C)CC2)cn2c(CSCCc3ccccc3)cnc12 | > 4 mg/L | > 20 mg/L | > 4 mg/L | > 4 mg/L | 20 µg/mL | 32 mg/L (≈ 84.1 µM) |
| Nc1nc2c(ncn2COCCO)c(=O)[nH]1 [ACYCLOVIR] | 13 mg/L (≈ 57.7 µM) |  |  | 0.24 mg/L (≈ 1.07 µM) | > 400 µg/mL | 137 mg/L (≈ 608 µM) |
| Cc1cc(N2CCCC2=O)c2ncc(CSCCc3ccccc3)n2c1 | > 4 mg/L | > 4 mg/L | > 4 mg/L | > 4 mg/L | 20 µg/mL | 25 mg/L (≈ 68.4 µM) |
| Cc1cc(-n2cccc2)cn2c(CSCc3ccccc3)cnc12 | 2.1 mg/L (≈ 6.3 µM) | 1.6 mg/L (≈ 4.8 µM) | 1.3 mg/L (≈ 3.9 µM) | > 4 mg/L | 20 µg/mL | 17 mg/L (≈ 51 µM) |
| Cc1cc(C#N)c2ncc(CSCCc3ccccc3)n2c1 | > 4 mg/L | 2.2 mg/L (≈ 7.16 µM) | 2 mg/L (≈ 6.51 µM) | 16.4 mg/L (≈ 53.3 µM) | ≥ 20 µg/mL | > 100 mg/L |
| Cc1cc(N2CCCC2)c2ncc(CSCc3ccccc3)n2c1 | > 4 mg/L | 10 mg/L (≈ 29.6 µM) | 5.2 mg/L (≈ 15.4 µM) | 17.7 mg/L (≈ 52.4 µM) | ≥ 20 µg/mL | 52 mg/L (≈ 154 µM) |
| Cc1cc(-n2cccc2)c2ncc(CSCc3ccccc3)n2c1 | 1.8 mg/L (≈ 5.4 µM) | 6.3 mg/L (≈ 18.9 µM) | 2.9 mg/L (≈ 8.7 µM) | 2.2 mg/L (≈ 6.6 µM) | 100 µg/mL | 15 mg/L (≈ 45 µM) |
| O=c1[nH]c(=O)n([C@H]2C[C@H](O)[C@@H](CO)O2)cc1/C=C/Br [BRIVUDINE] | > 50 mg/L |  |  | 0.0037 mg/L (≈ 0.0111 µM) | 400 µg/mL | 122 mg/L (≈ 366 µM) |
| Cc1cc(-n2ccnc2)c2ncc(CSCCc3ccccc3)n2c1 | > 4 mg/L | 3.1 mg/L (≈ 8.9 µM) | 2.3 mg/L (≈ 6.6 µM) | > 4 mg/L | 20 µg/mL | 10 mg/L (≈ 28.7 µM) |
| Cc1cc(N2CCOCC2)cn2c(CSCCc3ccccc3)cnc12 | > 20 mg/L | > 20 mg/L | > 20 mg/L | > 20 mg/L | 100 µg/mL | 45 mg/L (≈ 122 µM) |
| Cc1cc(N2CCCC2)c2ncc(CSCCc3ccccc3)n2c1 | > 20 mg/L | > 20 mg/L | 20 mg/L (≈ 56.9 µM) | 35.7 mg/L (≈ 102 µM) | > 100 µg/mL | > 100 mg/L |
| Nc1ccn(C[C@@H](CO)OCP(=O)(O)O)c(=O)n1 [CIDOFOVIR] |  |  |  |  | ≥ 100 µg/mL |  |
| Cc1cc(N2CCOCC2)c2ncc(CSCCc3ccccc3)n2c1 | 36.6 mg/L (≈ 99.6 µM) | > 4 mg/L | 8.2 mg/L (≈ 22.3 µM) | 53.6 mg/L (≈ 146 µM) | > 100 µg/mL | 49 mg/L (≈ 133 µM) |
| Cc1cc(-n2ccc3cccnc32)c2ncc(CSCCc3ccccc3)n2c1 | 14 mg/L (≈ 35.1 µM) | 4 mg/L (≈ 10 µM) | 1.8 mg/L (≈ 4.52 µM) | 6.6 mg/L (≈ 16.6 µM) | 100 µg/mL | > 100 mg/L |

More lines, main results first:

| EC50 [1] | EC50 [2] | EC50 [3] | EC50 [6] | Structure (SMILES) | MCC at 72 h [4] | CC50 at 72 h [5] |
| --- | --- | --- | --- | --- | --- | --- |
| 2.9 mg/L (≈ 7.13 µM) | > 0.8 mg/L | 0.8 mg/L (≈ 1.97 µM) | 58 mg/L (≈ 143 µM) | Cc1cc(Sc2ccc(O)cc2)c2ncc(CSCCc3ccccc3)n2c1 | > 100 µg/mL | 79 mg/L (≈ 194 µM) |
|  | > 20 mg/L | > 4 mg/L |  | Cc1cc(-c2ccc3[nH]ccc3c2)cn2c(CSCCc3ccccc3)cnc12 | ≥ 20 µg/mL | 26 mg/L (≈ 65.4 µM) |
| > 0.8 mg/L | > 0.8 mg/L | > 0.8 mg/L | > 0.8 mg/L | Cc1cc(Sc2ccc(Cl)cc2)c2ncc(CSCCc3ccccc3)n2c1 | 4 µg/mL | 100 mg/L (≈ 235 µM) |
| > 20 mg/L | 1.8 mg/L (≈ 5.17 µM) | 1.3 mg/L (≈ 3.73 µM) | 20 mg/L (≈ 57.4 µM) | Cc1cc(-c2ccoc2)c2ncc(CSCCc3ccccc3)n2c1 | 100 µg/mL | 64 mg/L (≈ 184 µM) |
| > 20 mg/L | 20 mg/L (≈ 50.3 µM) | 10.5 mg/L (≈ 26.4 µM) | > 20 mg/L | Cc1cc(-n2ccc3ccccc32)c2ncc(CSCCc3ccccc3)n2c1 | 100 µg/mL | > 100 mg/L |
| > 0.8 mg/L | > 0.8 mg/L | 0.8 mg/L (≈ 1.97 µM) | > 0.8 mg/L | Cc1cc(Sc2ccc(O)cc2)cn2c(CSCCc3ccccc3)cnc12 | 4 µg/mL | 100 mg/L (≈ 246 µM) |
| 2.2 mg/L (≈ 5.42 µM) | 1.8 mg/L (≈ 4.44 µM) | 1.8 mg/L (≈ 4.44 µM) | > 4 mg/L | Cc1cc(Sc2ccc(N)cc2)cn2c(CSCCc3ccccc3)cnc12 | 20 µg/mL | 23 mg/L (≈ 56.7 µM) |
| 7.9 mg/L (≈ 22.7 µM) | 2.5 mg/L (≈ 7.17 µM) | 2.7 mg/L (≈ 7.75 µM) | 6.6 mg/L (≈ 18.9 µM) | Cc1cc(-c2ccco2)c2ncc(CSCCc3ccccc3)n2c1 | 100 µg/mL | 41 mg/L (≈ 118 µM) |
| > 4 mg/L | 2 mg/L (≈ 5.02 µM) | 1.4 mg/L (≈ 3.51 µM) | > 4 mg/L | Cc1cc(-n2ccc3cccnc32)cn2c(CSCCc3ccccc3)cnc12 | 20 µg/mL | 16 mg/L (≈ 40.1 µM) |
| 11.4 mg/L (≈ 32.7 µM) | 8.9 mg/L (≈ 25.5 µM) | 6.8 mg/L (≈ 19.5 µM) | 10.7 mg/L (≈ 30.7 µM) | Cc1cc(-n2ccnc2)cn2c(CSCCc3ccccc3)cnc12 | 100 µg/mL | 23 mg/L (≈ 66 µM) |
|  | 12.6 mg/L (≈ 32.6 µM) | 6 mg/L (≈ 15.5 µM) |  | Cc1cc(-c2ccc(C=O)cc2)cn2c(CSCCc3ccccc3)cnc12 | 100 µg/mL | 9.4 mg/L (≈ 24.3 µM) |
| > 4 mg/L | > 4 mg/L | > 4 mg/L | > 4 mg/L | Cc1cc(Sc2ccc(Cl)cc2)cn2c(CSCCc3ccccc3)cnc12 | 20 µg/mL | 14 mg/L (≈ 32.9 µM) |
|  | > 4 mg/L | 2.9 mg/L (≈ 7.54 µM) |  | C=Cc1ccc(-c2cc(C)c3ncc(CSCCc4ccccc4)n3c2)cc1 | 20 µg/mL | 14 mg/L (≈ 36.4 µM) |
| > 0.8 mg/L | > 0.8 mg/L | 1.3 mg/L (≈ 3.74 µM) | > 4 mg/L | Cc1cc(-n2cccc2)cn2c(CSCCc3ccccc3)cnc12 | ≥ 4 µg/mL | 11 mg/L (≈ 31.7 µM) |
| > 0.8 mg/L | > 0.8 mg/L | > 0.8 mg/L | > 4 mg/L | Cc1cc(-c2ccco2)cn2c(CSCCc3ccccc3)cnc12 | > 4 µg/mL | 40 mg/L (≈ 115 µM) |
|  | > 100 mg/L | 30 mg/L (≈ 81 µM) |  | C=Cc1ccc(-c2cc(C)c3ncc(CSCc4ccccc4)n3c2)cc1 | ≥ 100 µg/mL | 59 mg/L (≈ 159 µM) |
| > 20 mg/L | 1.8 mg/L (≈ 5.18 µM) | 1.8 mg/L (≈ 5.18 µM) | > 20 mg/L | Cc1cc(-n2cccc2)c2ncc(CSCCc3ccccc3)n2c1 | 100 µg/mL | 26 mg/L (≈ 74.8 µM) |
| > 4 mg/L | 8.9 mg/L (≈ 29 µM) | 8.9 mg/L (≈ 29 µM) | > 4 mg/L | Cc1cc(C#N)cn2c(CSCCc3ccccc3)cnc12 | 20 µg/mL | 14 mg/L (≈ 45.5 µM) |
| > 0.8 mg/L | > 0.8 mg/L | 0.8 mg/L (≈ 2.28 µM) | > 0.8 mg/L | Cc1cc(-c2ccsc2)cn2c(CSCc3ccccc3)cnc12 | 4 µg/mL | 9.4 mg/L (≈ 26.8 µM) |
| > 4 mg/L | > 4 mg/L | 1.8 mg/L (≈ 4.53 µM) | > 20 mg/L | Cc1cc(-n2ccc3ccccc32)cn2c(CSCCc3ccccc3)cnc12 | > 20 µg/mL | 18 mg/L (≈ 45.3 µM) |
| > 0.8 mg/L | > 0.8 mg/L | 0.27 mg/L (≈ 0.775 µM) | 2.4 mg/L (≈ 6.89 µM) | Cc1cc(-c2ccoc2)cn2c(CSCCc3ccccc3)cnc12 | > 4 µg/mL | 12 mg/L (≈ 34.4 µM) |
